Source: PMC5656813 (Arthritis & Rheumatology (Hoboken, N.j.), 2017)

System: RA patients
Assay: Study 1, treatment‐emergent adverse events
Format: in vivo, human
Details: for treatment-related TEAE: Abdominal discomfort / treatment-related TEAE: Abdominal pain, upper / treatment-related TEAE: Aspartate aminotransferase increased / treatment-related TEAE: Blood amylase increased / treatment-related TEAE: Blood and lymphatic system disorders / treatment-related TEAE: Blood triglycerides increased / treatment-related TEAE: Cystitis, noninfectious / treatment-related TEAE: Duodenogastric reflux / treatment-related TEAE: Ear and labyrinth disorders / treatment-related TEAE: Gastrointestinal disorders / treatment-related TEAE: Gastrointestinal pain / treatment-related TEAE: General disorders and administration site reactions / treatment-related TEAE: Gingival bleeding / treatment-related TEAE: Infections and infestations / treatment-related TEAE: Laboratory findings / treatment-related TEAE: Lipase increased / treatment-related TEAE: Musculoskeletal and connective tissue disorders / treatment-related TEAE: Nervous system disorders / treatment-related TEAE: Renal and urinary disorders: study 1
Procedure, shortened: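 Both double-blind, placebo-controlled trials in RA patients on stable MTX. Oral capsules daily for 4 weeks, with 7–10-day follow-up: 200 mg once daily or 100 mg twice daily (study 1); 30, 75, 150 or 300 mg once daily (study 2). At every visit: AEs, vital signs, hematology, serum biochemistry, coagulation and urinalysis. EKG at baseline and follow-up, plus week 4 in study 1. Safety population, descriptive treatment-emergent AE summaries.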

O=C(Nc1nc2cccc(-c3ccc(CN4CCS(=O)(=O)CC4)cc3)n2n1)C1CC1 [Filgotinib]
generally well tolerated: overall tolerability (studies 1 and 2)
0 number (%) of patients: treatment-related TEAE: Abdominal pain, upper (100 mg twice daily) | treatment-related TEAE: Aspartate aminotransferase increased (100 mg twice daily) | treatment-related TEAE: Blood amylase increased (100 mg twice daily) | treatment-related TEAE: Blood and lymphatic system disorders (100 mg twice daily) | treatment-related TEAE: Blood triglycerides increased (100 mg twice daily) | treatment-related TEAE: Cystitis, noninfectious (100 mg twice daily) | treatment-related TEAE: Duodenogastric reflux (100 mg twice daily) | treatment-related TEAE: Ear and labyrinth disorders (100 mg twice daily) | treatment-related TEAE: Gastrointestinal pain (100 mg twice daily) | treatment-related TEAE: General disorders and administration site reactions (100 mg twice daily) | treatment-related TEAE: Gingival bleeding (100 mg twice daily) | treatment-related TEAE: Infections and infestations (100 mg twice daily) | treatment-related TEAE: Musculoskeletal and connective tissue disorders (100 mg twice daily) | treatment-related TEAE: Renal and urinary disorders (100 mg twice daily) | treatment-related TEAE: Abdominal discomfort (200 mg once daily) | treatment-related TEAE: Aspartate aminotransferase increased (200 mg once daily) | treatment-related TEAE: Blood amylase increased (200 mg once daily) | treatment-related TEAE: Blood and lymphatic system disorders (200 mg once daily) | treatment-related TEAE: Blood triglycerides increased (200 mg once daily) | treatment-related TEAE: Cystitis, noninfectious (200 mg once daily) | treatment-related TEAE: Duodenogastric reflux (200 mg once daily) | treatment-related TEAE: Ear and labyrinth disorders (200 mg once daily) | treatment-related TEAE: Gastrointestinal pain (200 mg once daily) | treatment-related TEAE: General disorders and administration site reactions (200 mg once daily) | treatment-related TEAE: Gingival bleeding (200 mg once daily) | treatment-related TEAE: Infections and infestations (200 mg once daily) | treatment-related TEAE: Laboratory findings (200 mg once daily) | treatment-related TEAE: Lipase increased (200 mg once daily) | treatment-related TEAE: Musculoskeletal and connective tissue disorders (200 mg once daily) | treatment-related TEAE: Renal and urinary disorders (200 mg once daily)
1 (8.3) number (%) of patients: treatment-related TEAE: Abdominal discomfort (100 mg twice daily) | treatment-related TEAE: Laboratory findings (100 mg twice daily) | treatment-related TEAE: Lipase increased (100 mg twice daily) | treatment-related TEAE: Nervous system disorders (100 mg twice daily) | treatment-related TEAE: Abdominal pain, upper (200 mg once daily) | treatment-related TEAE: Nervous system disorders (200 mg once daily)
2 (16.7) number (%) of patients: treatment-related TEAE: Gastrointestinal disorders (100 mg twice daily) | treatment-related TEAE: Gastrointestinal disorders (200 mg once daily)
